hIAP activ: increases human intestinal alkaline phosphatase activity; P09923; purified human IAP, CDP-Star luminescence, 30 min; active compounds read high; 1 = vehicle-only enzyme, 0 = enzyme-free background; activation factor at 10 µM; 0.16% of 330,000 active;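 active = activation factor of the enzyme at least 2-fold when tested at 20 µM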
Target sequence (P09923 whole entry, looked up): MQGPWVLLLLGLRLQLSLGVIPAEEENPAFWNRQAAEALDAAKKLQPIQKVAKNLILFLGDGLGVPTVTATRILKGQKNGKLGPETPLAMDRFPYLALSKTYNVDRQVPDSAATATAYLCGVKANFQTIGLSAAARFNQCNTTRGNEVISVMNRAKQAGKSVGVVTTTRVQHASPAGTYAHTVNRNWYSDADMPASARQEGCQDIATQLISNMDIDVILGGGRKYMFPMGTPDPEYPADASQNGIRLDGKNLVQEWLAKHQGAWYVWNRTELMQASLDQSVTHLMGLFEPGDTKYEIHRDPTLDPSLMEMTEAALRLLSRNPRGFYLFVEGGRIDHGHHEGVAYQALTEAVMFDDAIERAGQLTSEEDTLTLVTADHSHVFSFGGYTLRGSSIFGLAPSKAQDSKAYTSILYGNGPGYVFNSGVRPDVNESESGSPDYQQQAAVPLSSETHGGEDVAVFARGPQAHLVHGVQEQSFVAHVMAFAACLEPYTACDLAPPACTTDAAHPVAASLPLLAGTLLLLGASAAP
bIAP act: increases bovine intestinal alkaline phosphatase activity. 0.17% of 200,000 active. AID 1016. activation factor at 20 µM. purified bovine IAP, CDP-star luminescence, 30 min; active compounds read high; fold of DMSO-control signal, blank-subtracted;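 active = activation factor of 2 or more at 20 µM, a signal rise over negative controls twice the positive control's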
mIAP block: mouse IAP inhibition; purified mouse IAP, CDP-Star luminescence, 30 min; inhibition, % at 10 µM; 0.2% of 330,000 active;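 active = inhibition of at least 40% at 10 µM in the primary screen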;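 also: plate controls were DMSO with enzyme for no effect and no enzyme wells for full effect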
hIAP inh: blocks human intestinal alkaline phosphatase. purified IAP, CDP-Star luminescence, 30 min. inhibition, % at 10 µM. 0.12% of 330,000 active;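 active = inhibition reaching a set limit with compound at 10 µM in the primary screen, cut at about 35% in these data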;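 also: plate controls were DMSO wells with enzyme for no effect and no-enzyme buffer wells for full effect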
mIAP activ: increases mouse intestinal alkaline phosphatase activity | muIAP, CDP-Star luminescence, 30 min; active compounds read high; 1 = vehicle-only enzyme signal, 0 = enzyme-free wells | activation factor at 10 µM | 0.24% of 330,000 active | AID 2805;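 active = activation factor of at least 2 at 20 µM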
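System: Mouse IAP enzyme | Also added: CDP-Star substrate | Dosing: Compounds dispensed in DMSO | Schedule: 30 min enzyme-substrate-compound incubation at room temperature | Technique: Chemiluminescence readout | Control set: DMSO-only wells and no-enzyme negative control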
bIAP inhibitor: blocks bovine intestinal alkaline phosphatase activity. inhibition, % at 20 µM. 190,000 tested, under 10 active. purified bovine IAP, CDP-star luminescence, 30 min;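 active = over 50% inhibition of intestinal alkaline phosphatase at 20 µM in the single-dose screen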
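Assay system – bovine IAP enzyme · Quantity – bovine IAP at 1/65,000,000 final dilution · Detection – CDP-star luminescence signal · Times – 30 min reaction at room temperature · Also added – CDP-star substrate at 30 µM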
mIAP inh conf: mouse IAP inhibition confirmation; inhibition, % at 10 µM; purified mouse IAP, CDP-Star luminescence, 30 min; 4.7% of 11,000 active; shares compounds with mIAP block;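 active = inhibition of at least 40% at 10 µM in either of the two replicates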;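 also: plate controls were DMSO wells with enzyme for no effect and buffer wells lacking enzyme for full effect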
The depositor's hits bear a star. Hits are enriched below; roughly 0.79% of the tested compounds scored in any of these assays.

What do the screens show for `Cc1ccc(S(=O)(=O)/N=C2/NC(=O)/C(=C\c3ccco3)S2)cc1`?
hIAP activ: 0.92; bIAP act: 1; mIAP block: 40*; hIAP inh: 8; mIAP activ: 0.6; bIAP inhibitor: 2; mIAP inh conf: 43*

How did CC(C)n1c(NCc2nc3ccccc3n2C)nc2ccccc21 do in these assays?
hIAP activ: 0.94; bIAP act: 1.7; mIAP block: -28; hIAP inh: 6; mIAP activ: 1.3; bIAP inhibitor: -67

How did NC1=NC(=O)/C(=C\c2ccco2)S1 do in these assays?
hIAP activ: 0.87; mIAP block: 75*; hIAP inh: 13; mIAP activ: 0.25; mIAP inh conf: 82*

Results for O=C(Nc1cccc(Cl)c1)NC1CC2CCC(C1)N2Cc1ccco1 (configuration not stated) ?
hIAP activ: 1.2; bIAP act: 1; mIAP block: -15; hIAP inh: -15; mIAP activ: 1.1; bIAP inhibitor: -2

How did O=C1c2cc(O)c(O)cc2S(=O)(=O)C1c1ccccc1 (configuration not stated) do in these assays?
hIAP activ: 0.94; mIAP block: 51*; hIAP inh: 6; mIAP activ: 0.49; mIAP inh conf: 62*

How did COc1cccc(CN(C)C(=O)CSCC(=O)Nc2cc(C)on2)c1OC do in these assays?
hIAP activ: 1.1; mIAP block: 6; hIAP inh: -10; mIAP activ: 0.94

What do the screens show for `CC(c1c(O)c2ccccc2[nH]c1=O)C1(C)CCC(O)C(C)(C)O1` (configuration not stated)?
hIAP activ: 1.1; bIAP act: 1; mIAP block: -3; hIAP inh: -8; mIAP activ: 1; bIAP inhibitor: 1

What do the screens show for `CC(NC(=S)Nc1ccc(S(=O)(=O)N2CCOCC2)cc1)C1CC2CCC1C2` (configuration not stated)?
hIAP activ: 1.5; bIAP act: 1.1; mIAP block: -302; hIAP inh: -45; mIAP activ: 4*; bIAP inhibitor: -10; mIAP inh conf: -145

What do the screens show for `Cc1ccsc1/C=C/C1=Cc2c(sc(NC(=O)CSc3n[nH]c(N)n3)c2C#N)C(C)(C)C1`?
hIAP activ: 0.87; bIAP act: 0.8; mIAP block: 45*; hIAP inh: 13; mIAP activ: 0.55; bIAP inhibitor: 17; mIAP inh conf: 64*

How did Cc1ccc(-c2cc(C(=O)N/N=C/c3cccnc3)n[nH]2)o1 do in these assays?
hIAP activ: 1.2; bIAP act: 1; mIAP block: 9; hIAP inh: -23; mIAP activ: 0.91; bIAP inhibitor: 0

How did O=C(c1cc(NC(=O)C23CC4CC(CC(C4)C2)C3)cc(NC(=O)C23CC4CC(CC(C4)C2)C3)c1)N1CCCCC1 do in these assays?
hIAP activ: 0.94; bIAP act: 0.9; mIAP block: -106; hIAP inh: 6; mIAP activ: 2.1*; bIAP inhibitor: 13; mIAP inh conf: -106

Results for O=C(C1CC1)N1CCN(C(c2ccccc2)c2ccccc2)CC1 ?
hIAP activ: 1.1; bIAP act: 1; mIAP block: 0; hIAP inh: -13; mIAP activ: 1; bIAP inhibitor: 0

How did COc1ccc(NC(=O)NC23CC4(C)CC(C)(CC(C)(C4)C2)C3)cc1 do in these assays?
hIAP activ: 1.3; bIAP act: 1; mIAP block: -207; hIAP inh: -30; mIAP activ: 3.1*; bIAP inhibitor: 0; mIAP inh conf: -108

What do the screens show for `O=C(N/N=C/c1cc(Cl)cc([N+](=O)[O-])c1O)c1ccc2c(c1)OCO2`?
hIAP activ: 0.8; mIAP block: 60*; hIAP inh: 20; mIAP activ: 0.4; mIAP inh conf: 68*

What do the screens show for `COc1cc2c(cc1OC)C(C)N(C(=O)Nc1ccccc1)CC2` (configuration not stated)?
hIAP activ: 0.94; mIAP block: 2; hIAP inh: 6; mIAP activ: 0.98

Results for CN(CC(=O)Nc1ccccc1Cl)C(=O)Cn1cnc2ccc(Cl)cc2c1=O ?
hIAP activ: 0.96; mIAP block: -11; hIAP inh: 4; mIAP activ: 1.1

Results for COc1cccc(NC(=S)NC2CC3CCCC(C2)N3C2CCCC2)c1 (configuration not stated) ?
hIAP activ: 1.2; bIAP act: 1.2; mIAP block: -30; hIAP inh: -24; mIAP activ: 1.3; bIAP inhibitor: -22

How did FC(F)Oc1ccc(NC(=S)NCc2ccccc2)cc1 do in these assays?
hIAP activ: 1.1; bIAP act: 0.9; mIAP block: -65; hIAP inh: -8; mIAP activ: 1.7; bIAP inhibitor: 13

Bioassay records deposited in PubChem by Sanford-Burnham Center for Chemical Genomics.
